Bioassay records deposited in PubChem by several laboratories.
An excerpt weighted towards active compounds, which were near 2.1% of everything screened.
Calpain2 inh – calpain II (pig) inhibition. purified calpain II, fluorogenic peptide substrate, 30 min. inhibition, % at 16 µM. 0.37% of 220,000 active. AID 1236;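 active = inhibition above about 50%, limit read from the data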
RanGTP-Imp inh – disruptors of Ran-importin-beta complex formation – biochemical, FRET, CFP-Ran, YFP-importin-beta, homogeneous, primary screen; cell-free CFP-Ran/YFP-importin-beta FRET ratio; inhibition, % (no concentration beside the values); 1.1% of 300,000 active;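 active = more than half of the replicate wells show a fall in the fluorescence ratio signal beyond about 16%, limit read from the data, passing the limit was not always enough; inconclusive = exactly half of the replicate wells pass the set limit; inactive = fewer than half of replicates pass the limit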;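 also: 0% = DMSO wells and 100% = Ran loaded with GDP instead of GTP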
FAS TE block – blocks the thioesterase domain of human fatty acid synthase. recombinant FAS-TE, OMFH fluorogenic substrate, fluorescence endpoint. 0.67% of 360,000 active. P49327. inhibition, % at 15 µM;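 active = compounds whose normalised, plate-corrected inhibition of enzyme fluorescence in the single-dose primary screen is 50% or more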;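 also: 0% = DMSO with enzyme and 100% = substrate without enzyme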
Runt-CBFb FRET – inhibitors of human RUNX1 Runt domain binding to CBFb | 0.46% of 220,000 active | AID 1496 | Cerulean-Runt/Venus-CBFb FRET ratio 530/480, 1 h | inhibition, % at 20 µM | Q01196+Q13951;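 active = inhibition over about 50% at 20 µM in the single-dose screen, limit read from the data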;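 also: 0% = DMSO wells and 100% = excess unlabeled CBFb competitor control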
Target sequence (Q01196 whole entry, looked up, the tested form may be a part): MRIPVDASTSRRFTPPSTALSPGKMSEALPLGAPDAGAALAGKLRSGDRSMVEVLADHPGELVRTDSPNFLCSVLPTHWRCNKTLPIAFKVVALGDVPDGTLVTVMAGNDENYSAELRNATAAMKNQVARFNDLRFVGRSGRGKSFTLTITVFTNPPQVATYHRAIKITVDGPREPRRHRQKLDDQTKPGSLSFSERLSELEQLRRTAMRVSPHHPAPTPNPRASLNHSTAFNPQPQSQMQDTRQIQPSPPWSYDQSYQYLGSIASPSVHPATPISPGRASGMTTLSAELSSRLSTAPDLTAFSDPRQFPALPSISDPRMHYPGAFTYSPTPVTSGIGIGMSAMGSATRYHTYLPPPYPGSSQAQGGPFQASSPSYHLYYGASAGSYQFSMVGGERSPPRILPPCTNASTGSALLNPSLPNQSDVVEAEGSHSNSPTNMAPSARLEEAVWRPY
Target sequence (Q13951 whole entry, looked up, the tested form may be a part): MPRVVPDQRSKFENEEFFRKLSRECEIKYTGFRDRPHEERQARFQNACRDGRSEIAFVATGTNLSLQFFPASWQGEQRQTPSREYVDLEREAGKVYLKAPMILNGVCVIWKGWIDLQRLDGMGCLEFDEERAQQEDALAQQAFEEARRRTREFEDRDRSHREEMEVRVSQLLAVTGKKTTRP
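test system = Cerulean-tagged RUNX1 Runt domain (FRET donor) fusion protein | reagent = Venus-CBFb binding partner, 100 nM | incubation = protein complex preformed 1 h, compound exposure 1 h, room temperature, dark | detection = FRET fluorescence | read-out basis = loss of energy transfer signal | controls = 5 µM unlabeled CBFb as full-inhibition high control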
Runt-SMMHC FRET – blocks binding of human RUNX1 Runt domain to CBFb-SMMHC | Q01196+Q13951 | Cerulean-Runt/Venus-CBFb-SMMHC FRET ratio 530/480, 1 h | inhibition, % at 20 µM | 0.74% of 220,000 active | AID 1434;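 active = mean inhibition across duplicate retests at 20 µM reaching about 50%, limit read from the data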;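 also: 0% = DMSO wells and 100% = wells with excess untagged CBFb-SMMHC; inhibitors lower the FRET ratio by blocking Runt binding to CBFb-SMMHC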
The depositor's hits bear a star; i = inactive; ? = inconclusive; nt = no result given.

SMILES	Calpain2 inh	RanGTP-Imp inh	FAS TE block	Runt-CBFb FRET	Runt-SMMHC FRET
COc1cc(S(=O)(=O)Nc2ccc(C)cc2)ccc1N=Cc1c(C)c(C#N)c(=O)n(C)c1O	3.3	-13.3	-2.4	-235.5	12.0
CCOc1cc(C2C(C(=O)OC)=CN(Cc3ccc(Cl)cc3)C=C2C(=O)OC)ccc1O	nt	5.8	10.3	nt	nt
CCOc1ccccc1Nc1nnc(Cc2ccccc2Cl)c(=O)[nH]1	63.2*	?	-79.0	0.2	-10.2
Cc1ccc(S(=O)(=O)c2cc3ccc(O)cc3oc2=O)cc1C	nt	131.8*	-2.2	nt	nt
Cc1c(-c2cccc(Cl)c2)nc2ccccc2c1C(=O)OC/C(O)=C(\C#N)c1nc2ccccc2[nH]1	-79.7	-0.1	27.6	23.2	53.9*
Oc1ccc(/C=N/Nc2cc(N3CCCC3)nc(N3CCCC3)n2)cc1	-67.7	85.8*	-1.6	2.2	-0.8
CCCCCCCCCCCCN1[C@@H](CC(=O)O)c2cc(C(F)(F)F)ccc2S1(=O)=O	nt	3.6	57.6*	nt	nt
O=C(O)c1cc(-c2ccc(Br)s2)nc2ccccc12	nt	18.4*	-1.6	nt	nt
O=C(CN(C(=O)CNC(=O)c1cccs1)c1cccc(F)c1)NC1CCCC1	nt	?	-3.2	nt	nt
Cc1ccc(-c2nc(C=Nc3ccc(O)cc3)c(O)o2)cc1	5.1	22.4*	-7.5	-6.0	-19.7
O=C(CCc1nnc(CCCCc2ccccc2)o1)N1CCCCC1CCO (centres undefined)	-8.7	1.0	-0.3	0.6	-1.5
Cn1c(=O)c(/C=C/c2ccc(F)cc2)nc2ccccc21	-76.4	52.9*	10.4	-8.3	38.4
CCOC(=O)Nc1cccc(OCC(=O)Nc2ccc3c(c2)CCC3)c1	nt	nt	10.3	nt	nt
Cc1cccc(Nc2nnc(SC/C(O)=C(\C#N)c3nc4ccccc4[nH]3)s2)c1C	-89.6	25.5*	-0.1	12.9	47.4
Cc1cc(C)c2c(N)c3ccccc3nc2n1	i	134.8*	-5.8	10.9	77.9*
COc1ccc(CCNC(=O)COc2ccc3c(C)cc(=O)oc3c2)cc1OC	nt	-0.6	-2.2	nt	nt
COc1ccc(N2CCN(C(=O)COC(=O)c3ccc(CSC)o3)CC2)cc1	nt	nt	-1.9	nt	nt
N=c1c(C(=O)NCc2ccccc2)cc2c(=O)n3ccccc3nc2n1Cc1ccco1	i	77.9*	1.3	19.6	nt
C[C@@H]1CN([C@H](C)CO)C(=O)CCCn2nncc2CO[C@@H]1CN(C)S(=O)(=O)c1cccc(F)c1	nt	nt	-4.3	nt	nt
CCCC[C@@H]1Cc2[nH][nH]c(=O)c2[C@H](c2cccc3ccccc23)O1	nt	nt	-44.0	nt	nt
CCOC(=O)C1=C(C)N(C)C(=S)NC1c1c(OCC)ccc2ccccc12 (centres undefined)	-2.5	3.2	-3.1	-1.8	0.5
Cn1c(-c2ccc(N)cc2)nc2ccccc21	-104.1	nt	-1.8	-0.4	3.2
CCCN1CCN(CCCNC(=O)c2cc3c(s2)-c2c(C)cccc2OC3)CC1	nt	3.4	-4.4	nt	nt
CCCCN(C(=O)CSCC(=O)Nc1ccc(OC)cc1)c1c(N)n(CC(C)C)c(=O)[nH]c1=O	nt	nt	-7.4	nt	nt
CCc1ccc2nc3nc(C)cc(C)c3c(N)c2c1	i	149.2*	-7.9	9.8	43.7
SMILES	Calpain2 inh	RanGTP-Imp inh	FAS TE block	Runt-CBFb FRET	Runt-SMMHC FRET
CCN1CCN(C(=O)c2cc(S(=O)(=O)N3CCCCC3)ccc2Cl)CC1	nt	0.2	-4.7	nt	nt
C=CCn1c(SCC(=O)Nc2cc(C)on2)nc2ccccc21	nt	nt	-5.6	nt	nt
CC1CCCCC1NC(=O)CN1C(=O)c2cccc(N)c2C1=O (centres undefined)	i	-3.7	-6.0	20.8	85.9*
Cn1c2c(c(=O)n(C)c1=O)NC1(N2)C(=O)Nc2ccccc21 (centres undefined)	-12.8	36.8*	-2.1	1.1	-7.4
Cc1nn2cc(-c3ccc(Cl)cc3)nc2s1	25.9	1.2	-2.2	2.3	-3.8
CN1CC=C2C(C#N)=C(N)C(C#N)(C#N)C(c3cccc(Cl)c3Cl)C2C1 (centres undefined)	-106.1	37.3*	-32.2	30.6	62.0*
CC(=O)C(/C=N/c1ncc(C(F)(F)F)cc1Cl)=C(\C)O	1.0	22.2*	-8.6	-1.4	-0.7
Oc1ccc(-c2csc(-c3ccccc3)n2)cc1O	10.4	-4.4	0.3	37.0	52.3*
Cc1ccc2nc3c(cc(C(=O)NCc4ccco4)c(=N)n3Cc3ccco3)c(=O)n2c1	-116.0	89.0*	3.3	nt	nt
COc1ccc(-c2oc3c(c2C(=O)OCCO)C(OCCO)CCC3)cc1 (centres undefined)	nt	nt	-10.8	nt	nt
O=C(COc1ccc(NS(=O)(=O)c2ccc(F)cc2)cc1)N1CCOCC1	-11.7	1.3	0.0	5.1	1.0
Cc1cc(C)cc(OCCNC(=O)C2CCN(S(=O)(=O)c3ccccc3)CC2)c1	nt	-1.6	18.1	nt	nt
Cc1cccc(C)c1NC(=O)C1=C(O)c2sccc2N(C)S1(=O)=O	-24.1	45.8*	-6.0	32.3	59.4*
Cc1cccc(OCc2n[nH]c(=S)n2C2CCCCC2)c1	61.3*	10.1	4.4	7.5	12.2
COC(=O)c1ccc(C2c3c(oc4ccccc4c3=O)C(=O)N2CCCN2CCOCC2)cc1 (centres undefined)	-6.6	4.6	12.3	3.0	0.2
Cc1cc(NC(=O)CSc2nc3ccsc3c(=O)n2CCCC(=O)NCCc2ccccc2)no1	50.3*	-0.4	-0.3	-0.2	-1.6
CCOC(=O)c1ccc(Nc2ccc([N+](=O)[O-])cn2)cc1	-24.8	18.9*	-6.8	-41.1	-34.8
N=c1c(C(=O)NCc2ccco2)cc2c(=O)n3ccccc3nc2n1Cc1ccccc1	-210.3	116.5*	-0.6	19.3	58.1*
COc1cccc(NC(=O)CC2C(=O)NC3CCCCC3N2C(=O)c2ccccc2)c1 (centres undefined)	nt	4.2	-3.6	nt	nt
CCCCn1c(NC(C)=O)c(C#N)c2nc3ccccc3nc21	i	30.3*	-4.6	33.0	79.3*
Cc1nn(C)cc1/C=N/NC(=O)Cn1nccc1C	-0.2	3.8	-13.7	0.2	-3.0
Cc1nn(-c2cc(N3CCCC3)ccc2[N+](=O)[O-])c(=O)c2ccccc12	14.3	-5.2	-0.1	1.6	-2.8
CNC(=O)c1cc2c(ccc3ccccc32)o1	-134.1	?	-6.5	-0.5	0.7
Cc1cccn2c(=O)c3cc(C(=O)NCc4cccnc4)c(=N)n(C)c3nc12	nt	nt	nt	98.4*	74.2*
c1ccc(C[C@H]2CN=C(Nc3ccccc3)N2CC2CCCC2)cc1	nt	nt	-30.4	nt	nt
SMILES	Calpain2 inh	RanGTP-Imp inh	FAS TE block	Runt-CBFb FRET	Runt-SMMHC FRET
COC(=O)c1c(NC(NC(C)=O)C(Cl)(Cl)Cl)sc2c1CCCC2 (centres undefined)	54.6*	3.3	17.6	3.4	-0.4
N#Cc1cc2c(=O)n3ccccc3nc2n(CCCn2ccnc2)c1=N	nt	140.5*	-7.6	11.7	40.3
COCC(=O)OC/C(O)=C(\C#N)c1nc2ccccc2[nH]1	-12.8	6.2	-8.0	2.8	7.0
FC(F)(F)c1cccc(NC(=S)Nc2cccc(NC(=S)Nc3cccc(C(F)(F)F)c3)n2)c1	-7.1	14.8*	39.1	23.4	5.0
O=C(NN=C(Cc1ccccc1)Cc1ccccc1)c1ccccc1F	9.4	?	15.0	-2.6	0.7
CC(C)Sc1nsc2nc(=O)c(/C=C3\C=Nc4ccccc43)c(N)n12	-27.9	33.1*	2.9	17.8	59.2*
